# Assay outcomes as filed in PubChem BioAssay.
# Lmaj promast = Leishmania major promastigote growth inhibition, primary screen | inhibition, % at 10 µM | AID 1063, 2008 | Leishmania major promastigotes, resazurin fluorescence viability | 200,000 tested, 9% active;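 further: promastigotes grown with compound for 44 hours at 28 °C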
# Diaphorase act = compounds boosting diaphorase resazurin reduction – biochemical, uHTS, resorufin fluorescence, counter-screen for diaphorase-coupled primary assays, primary screen. Diaphorase/resazurin coupled assay, 16 min; active compounds read high; 1 = vehicle wells, 0 = NADH-free wells. 190,000 tested, 0.005% active. activation factor at 20 µM;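 active means diaphorase activity raised at least twofold by the compound at 20 µM; inactive means activation factor below 2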
#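 System – purified diaphorase enzyme from Clostridium kluyveri · Input – enzyme 0.07 U/mL final · Also added – final NADH 0.114 mM, resazurin 0.1 mM · Measured by – fluorescence of resorufin, 544 nm excitation, 590 nm emission · Timing – 16 min enzyme reaction, ambient temperature · Measure – resorufin increase flagging diaphorase activators or reducers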
# G6PDH CS = L. mesenteroides G6PDH inhibitors, counter-screen for G6PDH-coupled screening assays, biochemical, Leuconostoc mesenteroides enzyme. inhibition, % at 5 µM. Purified L. mesenteroides G6PDH, diaphorase/resazurin coupled fluorescence, 45 min. glucose-6-phosphate dehydrogenase [Leuconostoc mesenteroides]. 200,000 tested, 0.12% active
# Diaphorase inh = diaphorase inhibitors and chemical oxidizers, primary screen, counter-screen for diaphorase-coupled primary assays, biochemical, uHTS, resorufin fluorescence | diaphorase resazurin-to-resorufin fluorescence, NADH, 16 min; bacterial (C. kluyveri) enzyme, not human | inhibition, % at 20 µM | 190,000 tested, 0.69% active | AID 1217, 2008;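 active means primary screen inhibition at 20 µM above a set limit, cut at about 50% in these data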;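 further: plate controls were DMSO with full reaction for no effect and wells lacking NADH for full effect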
#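 Test system: diaphorase enzyme from Clostridium kluyveri; amount: diaphorase at 0.14 U/mL in enzyme working solution; detection: fluorescence of resorufin formed from resazurin, Ex 544/Em 590 nm; times: reaction incubation of 16 min at room temperature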
# Redox H2O2 prof = compounds producing H2O2 with reducing agent – biochemical, NIH compound library profiling, artefact control for MLSCN library redox annotation, primary screen | activation, % at 10 µM | DTT-dependent redox cycling H2O2, phenol red/HRP absorbance; 100% = 100 µM peroxide control, 0% = buffer | 200,000 tested, 0.03% active;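 active means activation of at least 50% relative to the plate's high and low controls in the primary single-dose screen; inactive means activation below 50%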;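 further: compound incubated with DTT at 0.8 mM final as the reducing agent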
# PfGluPho inh = PfG6PD enzyme inhibitors, primary screen, biochemical, fluorescence intensity, uHTS. 350,000 tested, 0.78% active. inhibition, % at 20 µM. PfGluPho enzyme, NADPH resazurin-diaphorase fluorescence. glucose-6-phosphate dehydrogenase-6-phosphogluconolactonase (Plasmodium falciparum 3D7);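 active means inhibition reaching at least a set limit at 20 µM in the primary screen, cut at about 59% in these data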;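 further: 0% = DMSO wells with substrate and 100% = DMSO wells lacking glucose-6-phosphate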
# The depositor's hits bear a star; nt = no result given. The sample as a whole holds a higher share of hits than the screen did. Unless noted, no stated cut-off is given here; in the data, active means inhibition above about 50%; inactive means the rest.
SMILES,Lmaj promast,Diaphorase act,G6PDH CS,Diaphorase inh,Redox H2O2 prof,PfGluPho inh
CCOC(=O)c1cnc2ccc(OCC)cc2c1NCc1ccccc1OC,97*,1,-13,0,1,30
CCn1c(/C=C/N(C)c2ccccc2)[n+](CC)c2ccc(Cl)cc21,100*,0.9,-17,11,1,-6
CCN(Cc1ccccc1)C(=O)c1[nH]c2ccc(OC)cc2c1C,nt,nt,nt,nt,nt,-21
O=S(=O)(NCc1csc(-c2cccnc2)n1)c1ccc(Cl)s1,9,0.9,-16,5,0,48
CC(C)N(CCc1ccncc1)C(=O)Nc1ccc(F)cc1,-4,1,18,-4,-1,-5
Cc1c(N=Nc2c(-c3ccc([N+](=O)[O-])cc3)[nH]n(C(N)=S)c2=O)cccc1[N+](=O)[O-],65*,0.5,6,54*,0,12
[O-]/[N+](=C/c1ccc(F)cc1)c1ccc(Cl)cc1,-1,0.9,6,14,0,65*
Nn1cnnc1N/N=C/c1cc(Br)cc(Br)c1O,38,0.5,32,50*,-2,38
O=C(c1cccc(Br)c1)N1CCN(c2cnn(-c3ccccc3)c(=O)c2Cl)CC1,84*,1,3,4,-1,-20
Fc1cccc(F)c1CSc1nc2ccccc2[nH]1,100*,0.9,-2,7,0,8
O=C1C(=O)N(c2ccccc2)C(c2ccccc2[N+](=O)[O-])/C1=C(\O)c1ccccc1 (stereo not given),-8,0.5,13,51*,1,10
COc1cccc(C(=O)CC(C#N)c2ccc(F)cc2)c1 (stereo not given),nt,nt,nt,nt,nt,-9
CC1(C)CC(=O)C2=C(C1)N(c1ccc(Cl)cc1)C(=O)C2(O)C(F)(F)F (stereo not given),-7,0.9,-1,10,0,-3
CN1CCN(S(=O)(=O)c2ccc(Cl)cc2)CC1,nt,nt,nt,nt,nt,9
CC(C)N1CCc2c(sc(NC(=O)c3ccc(S(=O)(=O)N4CCc5ccccc54)cc3)c2C(N)=O)C1,100*,1.3,3,-26,0,34
CC(=O)Nc1cccc(C(=O)/C=C/c2ccc(/C=C/C(=O)c3cccc(NC(C)=O)c3)cc2)c1,80*,1,-26,2,0,nt
CCNc1nc(NC(C)C)nc(N(C#N)Cc2ccccc2)n1,16,1,4,-1,0,-3
Cc1ccc(N(CC(O)CN2CCCCC2)S(=O)(=O)c2ccccc2[N+](=O)[O-])cc1 (stereo not given),99*,0.8,14,20,0,-14
Cc1sc(NC(=S)Nc2ccc(F)cc2)c(C(N)=O)c1C,4,0.4,12,58*,-1,20
CN(C)c1ccc(/C=C/c2cc[n+](C)cc2)cc1,99*,1,0,-3,0,0
Cn1cc2ccc(N)cc2n1,-8,0.3,54*,70*,0,40
CC(C)C(=O)NC(c1ccccc1)c1cc([N+](=O)[O-])c2cccnc2c1O (stereo not given),-4,0.6,55*,39,0,44
COC(=O)CSc1nc(N)c2c3c(sc2n1)C(c1ccccc1)SC(c1ccccc1)C3 (stereo not given),85*,0.5,6,47,1,13
Cc1ccc(Cl)c2c1NC(=O)C2=O,nt,nt,nt,nt,nt,12
CC(c1ccccc1)N1C(=O)c2cccnc2C1=O (stereo not given),nt,nt,nt,nt,nt,-17
SMILES,Lmaj promast,Diaphorase act,G6PDH CS,Diaphorase inh,Redox H2O2 prof,PfGluPho inh
Fc1cccc2sc(Nc3nc4cc5c(cc4s3)OCO5)nc12,60*,0.9,-2,10,0,-7
Nc1c2c(nc3ccccc13)N(c1ccccc1)CC2,nt,0.9,-18,8,nt,3
CC(C)(CO)N=C1NS(=O)(=O)c2cc([N+](=O)[O-])ccc21,-4,1,-4,0,0,-14
O=C(CSc1nnnn1C1CCCCC1)Nc1ccccc1N1CCOCC1,60*,nt,-2,nt,0,-8
CCN1CCN(C(=O)c2ccccc2N(Cc2ccccc2)S(=O)(=O)c2ccc(C)cc2)CC1,98*,1,4,-2,1,16
CCn1cc(C(=O)N2CCN(c3cccc(Cl)c3)CC2)c2cc(OC)c(OC)cc2c1=O,92*,0.9,-9,8,0,20
CC(=O)N1CCN(c2ccc(NC(=S)NC(=O)COc3ccc(C(C)(C)C)cc3)cc2)CC1,21,0.9,14,15,0,-6
O=C(Nc1cccc(F)c1)N1CCN(C/C=C/c2ccccc2)CC1,68*,0.9,-1,8,-1,5
CCOC(=O)c1ccc(N2CCN(c3ccccc3F)CC2)c(NC(=O)Nc2ccccc2)c1,97*,0.7,-6,25,3,-4
NC1(CO)COC(c2ccccc2)OC1 (stereo not given),nt,nt,nt,nt,nt,9
CCCCNCCOCCOc1ccc(C)cc1[N+](=O)[O-],91*,0.8,-4,21,1,-9
CCc1ccc(S(=O)(=O)Nc2c(C)n(C)n(-c3ccccc3)c2=O)cc1,nt,nt,nt,nt,nt,-5
CCCN1CCN(CCCNC(=O)C2CCCN(c3nc4ccc(OCC)cc4s3)C2)CC1 (stereo not given),64*,1,-4,0,2,1
O=C(Cc1ccc(Cl)cc1)N/N=C1\CCCc2ccccc21,3,1.1,-3,-5,2,0
O=C(COC(=O)COc1ccccc1)NCCC1=CCCCC1,nt,nt,nt,nt,nt,2
C/C(=N\NC(=O)c1ccc(O)cc1)c1ccc(NC(=O)Cc2ccccc2)cc1,nt,nt,nt,nt,nt,8
OCCN1CCN(CC(O)COc2ccc(Cl)cc2)CC1 (stereo not given),74*,0.9,0,9,0,-12
CN(Cc1ccccc1)c1nc2c(c(=O)n(C)c(=O)n2C)n1CCSc1ncccn1,-2,0.9,-38,8,-1,39
O=c1c2c(nc3nc(NCc4cccc(Cl)c4)[nH]n13)CCC2,-5,1,3,0,-1,14
CCCn1c(C)cc(C(=O)CSc2nc3ccccc3c(=O)n2Cc2ccco2)c1C,89*,0.8,-5,17,1,3
